Where a SMILES comes first, the peptide text is derived from it. [ ]: non-standard residue; d: D form. The star is where a group is joined. X1 = COC1=CC(=O)N(C(=O)[C@@H](O*)C(C)C)[C@H]1Cc1ccccc1; NMe2Val = CC(C)[C@@H](C(=O)*)N(C)C; NMeV = CN[C@H](C(=O)O)C(C)C
Columns and labels:
[1] = system: HeLa; assay: Cytotoxicity against human HeLa cells after 24 to 48 hrs by trypan blue assay; format: functional, cell-based
In short: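 Cells were seeded at 1 × 10^5 cells/mL, grown 24 h at 37 °C in 5% CO2, then given vehicle (0.1% DMSO) or 1–80 nM for a further 24 or 48 h. Attached plus floating cells were counted after trypan blue staining. Percent inhibition was plotted against concentration to give IC50. Average of three independent experiments.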

[2] = Inhibition of goat brain tubulin polymerization incubated for 20 mins prior to GTP addition measured for 30 mins by 90 degree light scattering-based fluorescence spectrophotometric method; set-up: species or system Capra hircus
In short: (§1)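 Goat brain tubulin (10 μM) was preincubated with compound (5 μM; or 1, 5, 7, 10 μM) in 1 M monosodium glutamate, 3 mM MgCl2, 1 mM EGTA, 25 mM Pipes pH 6.8 on ice for 20 min. GTP (1 mM) was then added and assembly followed by 90° light scattering at 400 nm for 30 min at 37 °C. Experiment run twice.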

[3] = species on record: Capra hircus; details: 3 uM
[4] = system: HeLa; assay: Antiproliferative activity against human HeLa cells assessed as median dose after 24 hrs; format: functional
In short: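 HeLa cells treated for 24 h with each agent alone and in combinations. The median dose (Dm) was taken from the median dose plot, and combination index was computed as CI = (D)1/(Dx)1 + (D)2/(Dx)2.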

[5] = system: SK-N-SH; assay: Cytotoxicity against human SK-N-SH cells assessed as cell death at 50 uM after 72 hrs by MTT assay; format: functional
[6] = system: SK-N-SH; assay: Cytotoxicity against human SK-N-SH cells assessed as cell death at 80 uM after 72 hrs by MTT assay; format: functional
[7] = species on record: Capra hircus; assay: Inhibition of goat brain tubulin polymerization at 5 uM incubated for 20 mins prior to GTP addition measured for 30 mins by 90 degree light scattering-based fluorescence spectrophotometric method; in short: as §1
[8] = system: HeLa; assay: Inhibition of mitosis in human HeLa cells assessed as mitotic index at 200 nM after 48 hrs by Hoechst 33258 DNA staining assay (reference value: 4 +/- 0.2 %); format: functional; set-up: scale not given: the % may be the effect or the level left
In short: (§2)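 HeLa cells were treated for 24 or 48 h with compound or vehicle (0.1% DMSO). DNA was stained with Hoechst 33258 and mitotic cells were counted to give the mitotic index.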

[9] = system: HeLa; assay: Inhibition of mitosis in human HeLa cells assessed as mitotic index at 200 nM after 24 hrs by Hoechst 33258 DNA staining assay (reference value: 4 +/- 0.3 %); format: functional; set-up: scale not given: the % may be the effect or the level left; in short: as §2
[10] = system: HeLa; assay: Inhibition of mitosis in human HeLa cells assessed as mitotic index at 300 nM after 48 hrs by Hoechst 33258 DNA staining assay (reference value: 4 +/- 0.2 %); format: functional; set-up: scale not given: the % may be the effect or the level left; in short: as §2
[11] = system: HeLa; assay: Inhibition of mitosis in human HeLa cells after 24 hrs by Hoechst 33258 DNA staining assay; format: functional, cell-based; in short: as §2
[12] = system: HeLa; assay: Inhibition of mitosis in human HeLa cells assessed as mitotic index at 100 nM after 48 hrs by Hoechst 33258 DNA staining assay (reference value: 4 +/- 0.2 %); format: functional; set-up: scale not given: the % may be the effect or the level left; in short: as §2
[13] = system: HeLa; assay: Induction of apoptosis in human HeLa cells assessed as apoptotic cells at 700 nM after 10 hrs by annexin V-FITC/propidium iodide staining-based FACS analysis; format: functional
In short: (§3)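 HeLa cells were exposed for 10 or 24 h, then stained with annexin V and propidium iodide using an apoptosis kit. Apoptotic cells were quantified by FACS. Compounds were dissolved in DMSO.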

[14] = system: HeLa; assay: Inhibition of mitosis in human HeLa cells assessed as mitotic index at 300 nM after 24 hrs by Hoechst 33258 DNA staining assay (reference value: 4 +/- 0.3 %); format: functional; set-up: scale not given: the % may be the effect or the level left; in short: as §2
[15] = system: HeLa; assay: Inhibition of mitosis in human HeLa cells assessed as mitotic index at 100 nM after 24 hrs by Hoechst 33258 DNA staining assay (reference value: 4 +/- 0.3 %); format: functional; set-up: scale not given: the % may be the effect or the level left; in short: as §2
[16] = system: HeLa; assay: Induction of apoptosis in human HeLa cells assessed as apoptotic cells at 700 nM after 24 hrs by annexin V-FITC/propidium iodide staining-based FACS analysis; format: functional; in short: as §3

SMILES: CC[C@H](C)[C@@H]([C@H](CC(=O)NC[C@H]1O[C@H](C(=O)N[C@@H](Cc2ccccc2)c2nccs2)[C@@H](OC)[C@@H]1OC)OC)N(C)C(=O)[C@@H](NC(=O)[C@H](C(C)C)N(C)C)C(C)C
- IC50 [1]: 16 nM

SMILES: CC[C@]1(O)C[C@@H]2CN(CCc3c([nH]c4ccccc34)[C@@](C(=O)OC)(c3cc4c(cc3OC)N(C)[C@H]3[C@@](O)(C(=O)OC)[C@H](OC(C)=O)[C@]5(CC)C=CCN6CC[C@]43[C@@H]65)C2)C1 [VINBLASTINE]
- IC50 [2]: 1500 nM
- inhibition [3]: 50%
- Activity [4]: 2.3 nM

SMILES: CC[C@]12C=CCN3CC[C@@]4(c5cc([C@@]6(C(=O)OC)C[C@@H]7C[C@@H](C(C)(F)F)CN(Cc8c6[nH]c6ccccc86)C7)c(OC)cc5N(C)[C@H]4[C@@](O)(C(=O)OC)[C@@H]1OC(C)=O)[C@@H]32 [VINFLUNINE]
- Activity [5]: 50%
- Activity [6]: 70%

SMILES: CC[C@H](C)[C@@H]([C@@H](CC(=O)N1CCC[C@H]1[C@H](OC)[C@@H](C)C(=O)N[C@@H](Cc1ccccc1)c1nccs1)OC)N(C)C(=O)[C@@H](NC(=O)[C@H](C(C)C)N(C)C)C(C)C [DOLASTATIN-10]
- IC50 [2]: 1200 nM

SMILES: CO[C@@H](/C(C)=C/C=C/C(C)=C/c1coc(C)n1)[C@@H](C)[C@@H]1C[C@H](O)[C@@]2(C)O[C@@H]2/C=C/[C@@H](C)[C@H]2C[C@H](CC(=O)O2)C[C@@H]2O[C@H]2C(=O)O1 [RHIZOXIN]
- IC50 [2]: 6800 nM

SMILES: CC[C@H](C)[C@@H]([C@@H](CC(=O)NC[C@H]1O[C@@H](C(=O)NCCc2ccccc2)[C@@H](OC)[C@@H]1OC)OC)N(C)C(=O)[C@@H](NC(=O)[C@@H](NC)C(C)C)C(C)C
- IC50 [1]: 15 nM

SMILES: CC[C@H](C)[C@@H](/C=C/C(=O)NC[C@H]1O[C@@H](C(=O)N[C@@H](Cc2ccccc2)C2=NCCS2)[C@@H](OC)[C@@H]1OC)N(C)C(=O)[C@@H](NC(=O)[C@@H](NC)C(C)C)C(C)C
- inhibition [7]: 19%
- IC50 [1]: 8.7 nM

SMILES: CC[C@H](C)[C@@H]([C@H](O)CC(=O)NC[C@H]1O[C@@H](C(=O)NCc2ccccc2)[C@@H](OC)[C@@H]1OC)N(C)C(=O)[C@@H](NC(=O)[C@@H](NC)C(C)C)C(C)C
- IC50 [1]: 16 nM

SMILES: COc1cc2c(c(OC)c1OC)-c1ccc(OC)c(=O)cc1[C@@H](NC(C)=O)CC2 [COLCHICINE]
- Activity [4]: 17.8 nM

SMILES: CC[C@H](C)[C@@H]([C@H](O)CC(=O)NC[C@H]1O[C@H](C(=O)NCc2ccccc2)[C@@H](OC)[C@@H]1OC)N(C)C(=O)[C@@H](NC(=O)[C@@H](NC)C(C)C)C(C)C
- IC50 [1]: 12 nM

SMILES: CC[C@H](C)[C@@H]([C@H](CC(=O)NC[C@H]1O[C@H](C(=O)N[C@@H](Cc2ccccc2)c2nccs2)[C@@H](OC)[C@@H]1OC)OC)N(C)C(=O)[C@@H](NC(=O)[C@@H](NC)C(C)C)C(C)C
- inhibition [7]: 10%
- IC50 [1]: 9.9 nM

SMILES: COC(=O)Nc1nc2cc(C(=O)c3cccs3)ccc2[nH]1 [NOCODAZOLE]
- Activity [8]: 13%
- Activity [9]: 28%
- Activity [10]: 11%
- inhibition [11]: Dose-dependent effect
- Activity [12]: 14%
- Activity [13]: 14.7%
- Activity [14]: 36%
- IC50 [1]: 178 nM
- Activity [15]: 22%
- Activity [16]: 50.5%

SMILES: CC[C@H](C)[C@@H](/C=C/C(=O)NC[C@H]1O[C@@H](C(=O)N[C@@H](Cc2ccccc2)C2=NCCS2)[C@@H](OC)[C@@H]1OC)N(C)C(=O)[C@@H](NC(=O)[C@H](C(C)C)N(C)C)C(C)C
- inhibition [7]: 21%
- IC50 [1]: 8.8 nM

SMILES: COC1=CC(=O)N(C(=O)[C@@H](OC(=O)[C@@H]2CCCN2C(=O)[C@@H]2CCCN2C(=O)[C@H](C(C)C)N(C)C(=O)[C@@H](NC(=O)[C@H](C(C)C)N(C)C)C(C)C)C(C)C)[C@H]1Cc1ccccc1 [DOLASTATIN 15] (NMe2Val-V[NMeV]PP-X1)
- IC50 [2]: 23000 nM

Reference: ChEMBL document CHEMBL2331364, “A synthetic dolastatin 10 analogue suppresses microtubule dynamics, inhibits cell proliferation, and induces apoptotic cell death” (J Med Chem, 2013)
